Data on one compound can be found in ChEMBL document CHEMBL4834471 (J Med Chem, 2021).

Data set [1] can be described thus: Drug degradation in mouse at 10 mg/kg, po. The following applies: in vivo. It is filed as ADME, organism-based. The gist of the method: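 Mice with acute peritonitis dosed orally at 10 mg/kg; plasma compound and metabolite concentrations measured 90 min after administration from extracted chromatograms; n = 8 mice.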
A short description of data set [2]: Drug metabolism in human liver-on-chip assessed as compound conjugation with sulfate incubated for 48 hrs by UPLC-MS/MS analysis. In kind it is ADME, tissue-based. The gist of the method: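 Liver-on-chip built from differentiated HepaRG cells (hepatocyte-like and biliary-like) with a HUVEC endothelial layer. Loaded with compound at 1 μM and incubated 48 h; compound and metabolites quantified from extracted chromatograms; n = 3 independent experiments.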

A short description of data set [3]: Antioxidant activity assessed as DPPH radical scavenging activity at 0.1 to 10 uM incubated for 30 mins by microplate reader based assay. It is filed as functional. The following applies: dose 0.1-10 µM. The gist of the method: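 Compound incubated with DPPH (50 mM, as printed) in ethanol for 30 min, then absorbance read at 520 nm. Ascorbic acid at 25 μM used as positive control; n = 4 independent experiments.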

The nature of data set [4]: Cytotoxicity against human PBMC assessed as reduction in metabolic activity at <=1 uM after 2 to 24 hrs by MTT assay. The note with it: time 2-24 hrs. In short, it runs like this: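 PBMC at 2 × 10^6/mL in monocyte medium treated 2 or 24 h at 37 °C, 5% CO2, with 0.1% DMSO vehicle. MTT added for 4 h in the dark, formazan solubilized in SDS/HCl, absorbance read at 570 nm.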
(Tetrazolium dyes change colour on reduction, which living cells bring about.)

For a further data set, the system named is Monocyte. In words: Cytotoxicity against human monocytes assessed as reduction in LDH release at 1 to 10 uM after 2 to 24 hrs by CytoTox96 nonradioactive assay. The following applies: dose lower 1 µM, time lower 2 hrs, dose upper 10 µM, time upper 24 hrs. In kind it is cell-based. In short, it runs like this:
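Monocytes at 4 × 10^5/mL in monocyte medium treated 2 or 24 h at 37 °C, 5% CO2, with 0.1% DMSO vehicle. LDH release measured by CytoTox 96 kit, with Triton X-100 (0.8%) defining maximum release.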
A general note: LDH leaks from cells whose membrane has failed.

Data set [5] has as its target T1, Prostaglandin E synthase (Homo sapiens) (UniProt O14684).
T1 sequence (whole entry): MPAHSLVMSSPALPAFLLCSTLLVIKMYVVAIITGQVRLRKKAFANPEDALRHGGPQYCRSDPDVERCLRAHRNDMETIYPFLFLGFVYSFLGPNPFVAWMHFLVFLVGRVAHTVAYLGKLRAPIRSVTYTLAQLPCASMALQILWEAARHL
In words: Inhibition of mPGES-1 activity in IL-1beta treated human A549 cells assessed as reduction in PGE2 formation at 10 uM using PGH2 as substrate preincubated for 15 mins followed by substrate addition and measured after 1 min. It is filed as cell-based. The following applies: time 16.0 min.

Data set [6] has as its target T2, Prostaglandin G/H synthase 1 (Ovis aries) (UniProt P05979).
T2 sequence (whole entry): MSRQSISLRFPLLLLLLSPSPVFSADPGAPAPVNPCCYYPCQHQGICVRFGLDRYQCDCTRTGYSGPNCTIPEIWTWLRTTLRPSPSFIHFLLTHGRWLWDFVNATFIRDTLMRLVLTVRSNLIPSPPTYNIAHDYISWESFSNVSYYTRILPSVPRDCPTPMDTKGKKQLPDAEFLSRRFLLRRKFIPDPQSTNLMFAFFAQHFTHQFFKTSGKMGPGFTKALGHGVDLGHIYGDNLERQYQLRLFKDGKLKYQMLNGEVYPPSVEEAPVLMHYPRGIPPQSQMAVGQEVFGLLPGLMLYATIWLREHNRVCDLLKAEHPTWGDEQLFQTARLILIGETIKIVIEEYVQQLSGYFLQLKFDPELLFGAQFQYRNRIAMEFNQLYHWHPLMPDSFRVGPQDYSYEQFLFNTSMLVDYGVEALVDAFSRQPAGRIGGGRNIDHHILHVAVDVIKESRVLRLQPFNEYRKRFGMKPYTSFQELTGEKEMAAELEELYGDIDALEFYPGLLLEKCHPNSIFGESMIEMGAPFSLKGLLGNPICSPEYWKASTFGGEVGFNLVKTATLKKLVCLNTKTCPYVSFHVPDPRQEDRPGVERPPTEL
Briefly: Inhibition of ovine COX-1 assessed as reduction in 12-HHT formation at 10 uM using arachidonic acid as substrate preincubated for 6 mins followed by substrate addition by RPL-HPLC method.

The subject of data set [7] is Keratinocyte. In words: Antiinflammatory activity in cytokine cocktail-induced reconstructed human epidermis model assessed as attenuation of epidermal disorganization at 5 to 25 uM after 4 days by HE staining based assay. It is filed as functional, cell-based. The following applies: dose 5-25 µM, time 4.0 day. The gist of the method: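 Reconstructed human epidermis exposed to compound and stressed with a cytokine cocktail for 4 days. Readouts: IL-8 in growth medium, H&E morphology, transepidermal water loss, stratum corneum permeability to Lucifer yellow with DAPI nuclear stain, and surface pH. n = 2–3 independent experiments.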

Data set [8] concerns Keratinocyte. Briefly: Antiinflammatory activity in cytokine cocktail-induced reconstructed human epidermis model assessed as effect on TSLP expression at 5 to 25 uM after 4 days by ELISA. In kind it is functional, cell-based. The following applies: dose 5-25 µM, time 4.0 day. For orientation: ELISA stands for enzyme-linked immunosorbent assay.
Data set [9] concerns Mus musculus. Briefly: Antiinflammatory activity in zymosan-induced CD-1 mouse peritonitis model assessed as reduction in vascular permeability at 10 mg/kg, ip preincubated with compound for 30 mins followed by zymosan addition and measured after 30 mins. In kind it is functional, organism-based. The note with it: time 60.0 min. In short, it runs like this:
(§1)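 Zymosan peritonitis with compound 10 mg/kg i.p. Vascular permeability assessed at 30 min after zymosan. Exudate LTB4 (ELISA) and peritoneal immune cell infiltration assessed at 4 h. Two-tailed unpaired t-test of log data.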

For data set [10], the system named is Mus musculus. In words: Antiinflammatory activity in zymosan-induced CD-1 mouse peritonitis model assessed as reduction in LTB4 level at 10 mg/kg, ip preincubated with compound for 30 mins followed by zymosan addition and measured after 4 hrs by ELISA. It is filed as functional, organism-based. The following applies: time 270.0 min. In short, it runs like this: as §1

Data set [11] concerns Mus musculus. Briefly: Antiinflammatory activity in zymosan-induced CD-1 mouse peritonitis model assessed as reduction in immune cell infiltration into peritoneal cavity at 10 mg/kg, ip preincubated with compound for 30 mins followed by zymosan addition and measured after 4 hrs. It is filed as functional, organism-based. The note with it: time 270.0 min. In short, it runs like this:
as §1

Data set [12] in a line: Drug concentration in plasma of CD-1 mouse at 30 mg/kg, po after 30 mins. It is filed as ADME, organism-based. The gist of the method: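 Oral dosing at 30 mg/kg in zymosan peritonitis; mice killed 30 min after zymosan injection. Compound concentrations measured in plasma and in peritoneal exudate.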
The test system of data set [13] is Mus musculus. Briefly: Antiinflammatory activity in zymosan-induced CD-1 mouse peritonitis model assessed as reduction in LOX derived metabolites at 10 mg/kg, po preincubated with compound for 60 mins followed by zymosan addition and measured after 30 mins. It is filed as functional, organism-based. The note with it: time 90.0 min. The gist of the method:
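Oral dosing at 10 mg/kg in zymosan peritonitis; mice killed 30 min after zymosan. Peritoneal exudate lipid mediators and fatty acids profiled by UPLC-MS/MS, with LTC4 measured by ELISA; results expressed as fold change versus vehicle.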

The subject of data set [14] is Mus musculus. Briefly: Antiinflammatory activity BALB/c mouse assessed as restoration of salbutamol-induced adrenergic bronchial relaxation at 10 mg/kg, po administered on day 0 and 7 and measured upto 21 days. In kind it is functional, organism-based. The following applies: time day <=21.

Activity calls are given as the source filed them. The calls are words filed in the database; no cut-off is given here.

Regarding `C/C(=C\CC/C(C)=C/CC[C@]1(C)CCc2c(C)c(O)c(C)c(C)c2O1)CCC=C(CO)CO`, the Stabilty result in [1] is recorded as “Stable”. In [2], the Drug metabolism entry was “Metabolite_Detected”. For the same compound, the result (in [3]; in the data set on Keratinocyte [8]) was inactive. Also, the Activity result is reported as “Non-Toxic” in data set [4] and “Toxic” with Monocyte. Also, the inhibition result in data set [5] was “Active”. Moreover, the inhibition result in data set [6] was “inactive”. The result in the data set on Keratinocyte [7], in the data set on Mus musculus [9], in the data set with Mus musculus [10], in the data set with Mus musculus [11], in the data set on Mus musculus [13] and in the data set on Mus musculus [14] was Active. In [12], this compound gave a concentration at 0.5 h of 20 nM.
